ChEMBL document CHEMBL5036335, “Functional Characterization of the Nemertide α Family of Peptide Toxins” (J Nat Prod, 2021)
pEC50: −log10 of the molar value.

Columns and labels:
[1] = Toxicity in Artemia salina assessed as mortality incubated for 24 hrs in dark by microwell assay; format: organism-based
In short: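 Nauplii hatched from cysts in aerated artificial seawater (33 g/L), harvested at 24 h, RT. Peptide at 0.003–300 μM in water, in duplicate wells with water control, plus 10–15 nauplii in salt water. Dead and immobilized nauplii counted under a microscope, then the rest killed with MeOH and all counted. % dead or immobilized per well; EC50 by nonlinear regression.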

[2] = target: Sodium channel protein type 1 subunit alpha (Homo sapiens, UniProt P35498); assay: Modulator activity at human Nav1.1 expressed in Xenopus laevis oocytes assessed as elicitation in sodium current measured after 1 to 4 days by two-electrode voltage clamp assay; format: cell-based, Oocyte
In short: (§1)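 Channel cRNA, with auxiliary subunits rβ1, hβ1 or TipE, transcribed from linearized plasmids; 50 nL of 1 ng/nL injected into stage V–VI X. laevis oocytes, kept in 96 mM NaCl, 2 mM KCl, 1.8 mM CaCl2, 2 mM MgCl2, 5 mM HEPES pH 7.4 with gentamycin. Two-electrode voltage clamp at 18–22 °C in same bath solution; 3 M KCl electrodes of 0.8–1.5 MΩ; currents filtered at 1 kHz, sampled at 20 kHz. EC50 from Hill equation fit.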

[3] = target: Sodium channel protein type 2 subunit alpha (Rattus norvegicus, UniProt P04775); assay: Modulator activity at rat Nav1.2 expressed in Xenopus laevis oocytes assessed as elicitation in sodium current measured after 1 to 4 days by two-electrode voltage clamp assay; format: cell-based, Oocyte; in short: as §1
[4] = target: Sodium channel protein type 3 subunit alpha (Rattus norvegicus, UniProt P08104); assay: Modulator activity at rat Nav1.3 expressed in Xenopus laevis oocytes assessed as elicitation in sodium current measured after 1 to 4 days by two-electrode voltage clamp assay; format: cell-based, Oocyte; in short: as §1
Chain of Sodium channel protein type 3 subunit alpha (P08104 whole entry): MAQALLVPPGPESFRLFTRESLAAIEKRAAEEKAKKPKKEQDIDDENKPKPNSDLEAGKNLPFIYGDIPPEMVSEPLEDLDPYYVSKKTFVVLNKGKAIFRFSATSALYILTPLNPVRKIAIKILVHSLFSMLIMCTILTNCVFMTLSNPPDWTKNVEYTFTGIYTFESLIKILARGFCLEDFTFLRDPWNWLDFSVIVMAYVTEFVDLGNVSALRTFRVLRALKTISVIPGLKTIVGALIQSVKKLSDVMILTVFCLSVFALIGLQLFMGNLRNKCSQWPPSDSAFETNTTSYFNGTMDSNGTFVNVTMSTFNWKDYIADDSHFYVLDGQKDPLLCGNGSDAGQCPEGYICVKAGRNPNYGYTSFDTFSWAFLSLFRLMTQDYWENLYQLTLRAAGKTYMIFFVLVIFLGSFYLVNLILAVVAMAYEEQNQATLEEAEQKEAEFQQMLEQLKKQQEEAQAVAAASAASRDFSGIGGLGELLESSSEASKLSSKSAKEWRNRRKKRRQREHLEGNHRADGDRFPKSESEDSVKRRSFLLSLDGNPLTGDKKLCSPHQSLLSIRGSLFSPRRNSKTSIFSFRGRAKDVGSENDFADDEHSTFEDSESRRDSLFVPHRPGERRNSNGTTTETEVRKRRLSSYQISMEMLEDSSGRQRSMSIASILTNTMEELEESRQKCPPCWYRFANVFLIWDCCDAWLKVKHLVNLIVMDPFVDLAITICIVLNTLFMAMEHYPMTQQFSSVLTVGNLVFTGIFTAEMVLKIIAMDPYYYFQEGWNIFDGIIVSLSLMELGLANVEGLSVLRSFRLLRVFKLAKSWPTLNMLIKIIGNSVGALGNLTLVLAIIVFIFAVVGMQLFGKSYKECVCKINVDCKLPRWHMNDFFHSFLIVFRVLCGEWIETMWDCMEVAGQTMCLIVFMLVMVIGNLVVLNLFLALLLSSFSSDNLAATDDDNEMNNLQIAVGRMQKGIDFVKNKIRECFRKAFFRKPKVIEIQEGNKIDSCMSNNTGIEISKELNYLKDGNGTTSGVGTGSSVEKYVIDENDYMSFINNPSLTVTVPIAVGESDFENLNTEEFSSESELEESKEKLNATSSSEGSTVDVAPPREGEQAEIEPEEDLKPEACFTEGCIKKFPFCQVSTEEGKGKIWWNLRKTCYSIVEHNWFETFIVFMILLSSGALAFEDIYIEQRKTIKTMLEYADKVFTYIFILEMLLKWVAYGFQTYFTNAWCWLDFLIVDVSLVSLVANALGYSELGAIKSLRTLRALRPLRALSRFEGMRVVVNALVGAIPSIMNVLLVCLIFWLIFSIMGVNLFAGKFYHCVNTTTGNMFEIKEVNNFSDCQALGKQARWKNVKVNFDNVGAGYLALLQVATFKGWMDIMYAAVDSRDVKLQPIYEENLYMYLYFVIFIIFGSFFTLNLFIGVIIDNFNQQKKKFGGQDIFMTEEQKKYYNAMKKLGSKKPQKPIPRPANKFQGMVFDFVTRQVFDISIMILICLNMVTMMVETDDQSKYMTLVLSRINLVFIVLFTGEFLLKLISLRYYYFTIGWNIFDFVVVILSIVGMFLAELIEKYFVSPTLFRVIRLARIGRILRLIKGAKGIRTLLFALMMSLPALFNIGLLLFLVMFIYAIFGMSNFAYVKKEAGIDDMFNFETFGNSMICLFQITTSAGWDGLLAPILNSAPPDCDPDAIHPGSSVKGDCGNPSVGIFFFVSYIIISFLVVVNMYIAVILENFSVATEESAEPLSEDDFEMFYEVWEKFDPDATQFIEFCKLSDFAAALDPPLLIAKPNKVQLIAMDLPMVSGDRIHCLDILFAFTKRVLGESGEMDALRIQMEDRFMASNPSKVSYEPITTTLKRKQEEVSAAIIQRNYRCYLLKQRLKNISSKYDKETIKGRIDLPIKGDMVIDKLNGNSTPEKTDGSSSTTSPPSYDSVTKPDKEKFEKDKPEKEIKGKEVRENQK

[5] = target: Sodium channel protein type 4 subunit alpha (Rattus norvegicus, UniProt P15390); assay: Modulator activity at rat Nav1.4 expressed in Xenopus laevis oocytes assessed as elicitation in sodium current measured after 1 to 4 days by two-electrode voltage clamp assay; format: cell-based, Oocyte; in short: as §1
Chain of Sodium channel protein type 4 subunit alpha (P15390 whole entry): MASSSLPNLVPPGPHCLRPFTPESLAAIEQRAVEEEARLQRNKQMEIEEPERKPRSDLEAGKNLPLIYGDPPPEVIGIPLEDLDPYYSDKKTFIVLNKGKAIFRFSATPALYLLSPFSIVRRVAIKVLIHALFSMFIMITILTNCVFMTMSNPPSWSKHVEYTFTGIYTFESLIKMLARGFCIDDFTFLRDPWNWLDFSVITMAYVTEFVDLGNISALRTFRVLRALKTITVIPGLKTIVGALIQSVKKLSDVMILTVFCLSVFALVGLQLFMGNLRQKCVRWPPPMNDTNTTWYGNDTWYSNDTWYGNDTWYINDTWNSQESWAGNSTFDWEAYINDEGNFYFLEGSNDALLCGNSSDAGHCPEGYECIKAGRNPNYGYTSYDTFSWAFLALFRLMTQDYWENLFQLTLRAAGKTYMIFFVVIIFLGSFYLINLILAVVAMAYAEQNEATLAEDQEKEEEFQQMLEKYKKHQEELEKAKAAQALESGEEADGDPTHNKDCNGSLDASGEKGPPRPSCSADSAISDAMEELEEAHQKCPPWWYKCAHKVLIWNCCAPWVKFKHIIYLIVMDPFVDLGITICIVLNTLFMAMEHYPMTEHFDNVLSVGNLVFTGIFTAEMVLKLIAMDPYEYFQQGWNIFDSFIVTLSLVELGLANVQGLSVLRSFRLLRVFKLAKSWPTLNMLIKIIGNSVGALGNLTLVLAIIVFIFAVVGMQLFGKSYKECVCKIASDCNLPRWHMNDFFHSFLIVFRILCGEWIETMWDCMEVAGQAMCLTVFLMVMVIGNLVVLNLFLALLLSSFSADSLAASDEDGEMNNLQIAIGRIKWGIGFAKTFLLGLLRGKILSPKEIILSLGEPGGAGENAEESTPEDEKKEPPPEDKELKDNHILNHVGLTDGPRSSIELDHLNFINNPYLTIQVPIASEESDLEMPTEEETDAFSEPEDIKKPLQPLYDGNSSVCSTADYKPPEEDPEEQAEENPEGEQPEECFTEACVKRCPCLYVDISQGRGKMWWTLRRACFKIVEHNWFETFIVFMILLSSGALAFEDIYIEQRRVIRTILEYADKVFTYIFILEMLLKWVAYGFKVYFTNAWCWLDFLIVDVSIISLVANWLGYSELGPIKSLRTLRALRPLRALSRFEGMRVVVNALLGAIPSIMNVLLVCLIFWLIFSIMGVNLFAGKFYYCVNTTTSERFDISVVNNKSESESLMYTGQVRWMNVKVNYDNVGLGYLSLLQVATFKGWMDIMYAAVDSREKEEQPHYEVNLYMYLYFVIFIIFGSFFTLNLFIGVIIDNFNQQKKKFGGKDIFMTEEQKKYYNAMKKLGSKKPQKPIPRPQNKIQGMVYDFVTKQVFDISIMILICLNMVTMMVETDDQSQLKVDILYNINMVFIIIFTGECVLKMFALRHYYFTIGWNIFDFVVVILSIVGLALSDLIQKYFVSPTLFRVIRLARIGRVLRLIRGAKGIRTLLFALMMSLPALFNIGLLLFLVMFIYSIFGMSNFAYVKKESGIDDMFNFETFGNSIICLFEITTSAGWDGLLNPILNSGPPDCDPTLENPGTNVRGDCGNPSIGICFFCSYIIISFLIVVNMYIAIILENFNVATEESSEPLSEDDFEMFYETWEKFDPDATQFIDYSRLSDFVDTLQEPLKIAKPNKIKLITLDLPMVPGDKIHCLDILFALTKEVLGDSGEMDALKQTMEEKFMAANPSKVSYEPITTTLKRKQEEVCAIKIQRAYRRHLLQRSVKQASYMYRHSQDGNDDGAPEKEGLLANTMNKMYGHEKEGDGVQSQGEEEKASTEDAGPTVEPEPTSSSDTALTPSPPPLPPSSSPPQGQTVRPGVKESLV

[6] = target: Sodium channel protein type 5 subunit alpha (Homo sapiens, UniProt Q14524); assay: Modulator activity at human Nav1.5 expressed in Xenopus laevis oocytes assessed as elicitation in sodium current measured after 1 to 4 days by two-electrode voltage clamp assay; format: cell-based, Oocyte; in short: as §1
[7] = target: Sodium channel protein type 8 subunit alpha (Mus musculus, UniProt Q9WTU3); assay: Modulator activity at mouse Nav1.6 expressed in Xenopus laevis oocytes assessed as elicitation in sodium current measured after 1 to 4 days by two-electrode voltage clamp assay; format: cell-based, Oocyte; in short: as §1
[8] = target: Sodium channel protein type 9 subunit alpha (Homo sapiens, UniProt Q15858); assay: Modulator activity at human Nav1.7 expressed in Xenopus laevis oocytes assessed as elicitation in sodium current measured after 1 to 4 days by two-electrode voltage clamp assay; format: cell-based, Oocyte; in short: as §1
[9] = target: Sodium channel protein type 10 subunit alpha (Rattus norvegicus, UniProt Q62968); assay: Modulator activity at rat Nav1.8 expressed in Xenopus laevis oocytes assessed as elicitation in sodium current measured after 1 to 4 days by two-electrode voltage clamp assay; format: cell-based; settings: oocyte
In short: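 Channel cRNA transcribed from linearized plasmid; 50 nL at 1 ng/nL injected into stage V–VI oocytes. Oocytes held in 96 mM NaCl, 2 mM KCl, 1.8 mM CaCl2, 2 mM MgCl2, 5 mM HEPES pH 7.4 with gentamycin. TEVC at 18–22 °C in the same solution, electrodes 3 M KCl, 0.8–1.5 MΩ. Currents filtered 1 kHz, sampled 20 kHz. EC50 from Hill equation fit.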

[10] = Modulator activity at german cockroach Nav1 expressed in Xenopus laevis oocytes assessed as elicitation in sodium current measured after 1 to 4 days by two-electrode voltage clamp assay; format: cell-based; settings: Blattella germanica, Oocyte; in short: as §1

Row | Compound | EC50 at 24 h [1] [nM] | pEC50 [2] | pEC50 [3] | pEC50 [4] | pEC50 [5] | pEC50 [6] | pEC50 [7] | pEC50 [8] | EC50 [9] | pEC50 [10] | pEC50 ([2]; oocyte) | pEC50 ([3]; oocyte) | pEC50 ([4]; oocyte) | pEC50 ([5]; oocyte) | pEC50 ([6]; oocyte) | pEC50 ([7]; oocyte) | pEC50 ([8]; oocyte)
1 | CC[C@H](C)[C@@H]1NC(=O)[C@@H](NC(=O)CN)CSSC[C@@H]2NC(=O)[C@@H]3CSSC[C@@H](C(=O)N[C@@H](CC(N)=O)C(=O)N4C[C@@H](O)C[C@H]4C(=O)N4C[C@@H](O)C[C@H]4C(=O)N[C@@H](CC(N)=O)C(=O)N[C@@H](CCC(N)=O)C(=O)O)NC(=O)[C@H](Cc4cnc[nH]4)NC(=O)[C@H](Cc4ccccc4)NC(=O)[C@H](CC(N)=O)NC(=O)[C@H](Cc4c[nH]c5ccccc45)NC(=O)CNC(=O)[C@H](CSSC[C@H](NC(=O)[C@H](Cc4ccccc4)NC(=O)[C@H](CO)NC(=O)CNC(=O)[C@H]([C@@H](C)O)NC(=O)[C@H](CCCCN)NC1=O)C(=O)N[C@@H]([C@@H](C)O)C(=O)N[C@@H](CC(C)C)C(=O)N[C@@H](CO)C(=O)N[C@@H](CCCCN)C(=O)NCC(=O)N3)NC(=O)[C@H](CC(N)=O)NC(=O)[C@H](CCCCN)NC(=O)[C@H]([C@@H](C)O)NC2=O | 2800 | 8.10 | 7.61 | 6.98 | 7.33 | 6.67 | 7.44 | 7.01 | Not Active | 8.59 |  |  |  |  |  |  | 
2 | CC[C@H](C)[C@@H]1NC(=O)[C@@H](NC(=O)CN)CSSC[C@@H]2NC(=O)[C@@H]3CSSC[C@@H](C(=O)N[C@@H](CC(N)=O)C(=O)N4C[C@@H](O)C[C@H]4C(=O)N4C[C@@H](O)C[C@H]4C(=O)N[C@@H](CC(N)=O)C(=O)N[C@@H](CCC(N)=O)C(=O)O)NC(=O)[C@H](CCCCN)NC(=O)[C@H](Cc4ccccc4)NC(=O)[C@H](CC(N)=O)NC(=O)[C@H](Cc4c[nH]c5ccccc45)NC(=O)CNC(=O)[C@H](CSSC[C@H](NC(=O)CNC(=O)[C@H](CO)NC(=O)CNC(=O)[C@H]([C@@H](C)O)NC(=O)[C@H](CCCCN)NC1=O)C(=O)N[C@@H]([C@@H](C)O)C(=O)N[C@@H](CC(C)C)C(=O)N[C@@H](CO)C(=O)N[C@@H](CCCCN)C(=O)NCC(=O)N3)NC(=O)[C@H](CC(N)=O)NC(=O)[C@H](CCCCN)NC(=O)[C@H]([C@@H](C)O)NC2=O | 4700 | 6.90 | 6.86 | 6.86 | 6.82 | 6.96 | 7.03 | 6.99 | Not Active | 7.01 |  |  |  |  |  |  | 
3 | CC[C@H](C)[C@@H]1NC(=O)[C@@H](NC(=O)CN)CSSC[C@@H]2NC(=O)[C@@H]3CSSC[C@@H](C(=O)N[C@@H](CC(N)=O)C(=O)N4C[C@@H](O)C[C@H]4C(=O)N4C[C@@H](O)C[C@H]4C(=O)N[C@@H](CC(N)=O)C(=O)N[C@@H](CCC(N)=O)C(=O)O)NC(=O)[C@H](CCCCN)NC(=O)[C@H](Cc4ccccc4)NC(=O)[C@H](CC(N)=O)NC(=O)[C@H](Cc4c[nH]c5ccccc45)NC(=O)CNC(=O)[C@H](CSSC[C@H](NC(=O)[C@H](C(C)C)NC(=O)[C@H](CO)NC(=O)CNC(=O)[C@H]([C@@H](C)O)NC(=O)[C@H](C)NC1=O)C(=O)N[C@@H]([C@@H](C)O)C(=O)N[C@@H](CC(C)C)C(=O)N[C@@H](CO)C(=O)N[C@@H](CCCCN)C(=O)NCC(=O)N3)NC(=O)[C@H](CC(N)=O)NC(=O)[C@H](CCCCN)NC(=O)[C@H]([C@@H](C)O)NC2=O | 2900 | 6.90 | 7.01 | 6.89 | 5.94 | 6.83 | 5.87 | 5.89 | Not Active | 7.06 |  |  |  |  |  |  | 
4 | CC[C@H](C)[C@@H]1NC(=O)[C@@H](NC(=O)CN)CSSC[C@@H]2NC(=O)[C@@H]3CSSC[C@@H](C(=O)N[C@@H](CC(N)=O)C(=O)N4C[C@@H](O)C[C@H]4C(=O)N4C[C@@H](O)C[C@H]4C(=O)N[C@@H](CC(N)=O)C(=O)N[C@@H](CCC(N)=O)C(=O)O)NC(=O)[C@H](CCCCN)NC(=O)[C@H](Cc4ccccc4)NC(=O)[C@H](CC(N)=O)NC(=O)[C@H](Cc4c[nH]c5ccccc45)NC(=O)CNC(=O)[C@H](CSSC[C@H](NC(=O)[C@H](Cc4ccccc4)NC(=O)[C@H](CO)NC(=O)CNC(=O)[C@H]([C@@H](C)O)NC(=O)[C@H](CO)NC1=O)C(=O)N[C@@H]([C@@H](C)O)C(=O)N[C@@H](CC(C)C)C(=O)N[C@@H](CO)C(=O)N[C@@H](CCCCN)C(=O)NCC(=O)N3)NC(=O)[C@H](CC(N)=O)NC(=O)[C@H](CCCCN)NC(=O)[C@H]([C@@H](C)O)NC2=O | 400 | 7.04 | 6.87 | 7.89 | 7.84 | 7.56 | 6.91 | 7.09 | Not Active | 7.95 |  |  |  |  |  |  | 
5 | CC[C@H](C)[C@@H]1NC(=O)[C@@H](NC(=O)CN)CSSC[C@@H]2NC(=O)[C@@H]3CSSC[C@@H](C(=O)N[C@@H](CC(N)=O)C(=O)N4C[C@@H](O)C[C@H]4C(=O)N4C[C@@H](O)C[C@H]4C(=O)N[C@@H](CC(N)=O)C(=O)N[C@@H](CCC(N)=O)C(=O)O)NC(=O)[C@H](Cc4cnc[nH]4)NC(=O)[C@H](Cc4ccccc4)NC(=O)[C@H](CC(N)=O)NC(=O)[C@H](Cc4c[nH]c5ccccc45)NC(=O)CNC(=O)[C@H](CSSC[C@H](NC(=O)[C@H](Cc4ccccc4)NC(=O)[C@H](CO)NC(=O)CNC(=O)[C@H]([C@@H](C)O)NC(=O)[C@H](C)NC1=O)C(=O)N[C@@H]([C@@H](C)O)C(=O)N[C@@H](CC(C)C)C(=O)N[C@@H](CO)C(=O)N[C@@H](CCCCN)C(=O)NCC(=O)N3)NC(=O)[C@H](CC(N)=O)NC(=O)[C@H](CCCCN)NC(=O)[C@H]([C@@H](C)O)NC2=O | 400 | 6.99 | 6.81 | 8.03 | 7.81 | 6.88 | 7.17 | 7.14 | Not Active | 8.11 |  |  |  |  |  |  | 
6 | CC[C@H](C)[C@@H]1NC(=O)[C@@H](NC(=O)CN)CSSC[C@@H]2NC(=O)[C@@H]3CSSC[C@@H](C(=O)N[C@@H](CC(N)=O)C(=O)N[C@H](CCCCN)C(=O)N4C[C@@H](O)C[C@H]4C(=O)N[C@@H](CC(N)=O)C(=O)N[C@@H](CCC(N)=O)C(=O)O)NC(=O)[C@H](Cc4cnc[nH]4)NC(=O)[C@H](Cc4ccccc4)NC(=O)[C@H](CC(N)=O)NC(=O)[C@H](Cc4c[nH]c5ccccc45)NC(=O)CNC(=O)[C@H](CSSC[C@H](NC(=O)[C@H](CCSC)NC(=O)[C@H](CO)NC(=O)CNC(=O)[C@H](C(C)C)NC(=O)[C@@H]4CCCN4C1=O)C(=O)N[C@@H]([C@@H](C)O)C(=O)N[C@@H](CC(C)C)C(=O)N[C@@H](CO)C(=O)N[C@@H](CC(N)=O)C(=O)NCC(=O)N3)NC(=O)[C@H](CC(N)=O)NC(=O)[C@H](CCCCN)NC(=O)[C@H]([C@@H](C)O)NC2=O | 6100 |  |  |  |  |  |  |  | Not Active | 8.02 | 6.77 | 7.30 | 6.77 | 6.09 | 6.81 | 6.83 | 6.89
